Several values for one entry are separate records, joined by “and”; a condition that tells them apart may be missing. Identical values can stand only once.
Tested on: Fibroblast
Experiment: Multiplex assay against human fibroblast
Format: toxicity, cell-based
How it was run: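 Four dyes were applied at seeding to live cells: Hoechst33342, BioTracker Green Microtubule Cytoskeleton Dye, MitoTracker Red and Annexin V Alexa Fluor 680. Imaging after compound addition used a CQ1 microscope at 37°C and 5% CO2. CellPathfinder machine-learning gating then sorted cells into Hoechst high-intensity objects or normal cells, normal cells into healthy, pyknosed or fragmented nuclei, and pyknosed cells into mitotic or apoptotic, with tubulin, mitochondrial-mass and membrane-permeability phenotypes given as per cents of healthy-nucleus cells.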

[1] = 12 h, 1 µM, compound concentration 1 uM
[2] = 12 h, 10 µM, compound concentration 10 uM
[3] = 24 h, 1 µM, compound concentration 1 uM
[4] = 24 h, 10 µM, compound concentration 10 uM
[5] = 48 h, 1 µM, compound concentration 1 uM
[6] = 48 h, 10 µM, compound concentration 10 uM

With `CC(C)[C@H](C(=O)Nc1ccc(C(=O)NO)cc1)c1ccccc1` [AR-42] the “Population Apoptotic (%)” value [1] was 28.12% and 16.67%, the “Population Fragmented Nuclei (%)” value [1] was 8.81% and 7.87% and the “Population Healthy Nuclei (%)” value [1] was 74.61% and 85.39%. The “Population Hoechst High Intensity Objects (%)” value [1] was 0%, the “Population Membrane Permeable-Phenotype (%)” value [1] was 3.47% and 2.63% and the “Population Mitochondria Different-Phenotype (%)” value [1] was 4.17% and 7.89%. For the same molecule, the “Population Mitotic Cells (%)” value [1] was 71.88% and 83.33%, the “Population Normal (%)” value [1] was 100% and the “Population Pyknosed Nuclei (%)” value [1] was 16.58% and 6.74%. The “Population Tubulin-Different-Phenotype (%)” value [1] was 4.17% and 7.24%, the “Total Cell Count” value [1] was 193 and 178 and the “Population Apoptotic (%)” value [2] was 32% and 26.67%. For the same molecule, the “Population Fragmented Nuclei (%)” value [2] was 10.88% and 4.5%, the “Population Healthy Nuclei (%)” value [2] was 76.17% and 88.74% and the “Population Hoechst High Intensity Objects (%)” value [2] was 0%. For the same molecule, the “Population Membrane Permeable-Phenotype (%)” value [2] was 6.8% and 2.54%, the “Population Mitochondria Different-Phenotype (%)” value [2] was 5.44% and 5.58% and the “Population Mitotic Cells (%)” value [2] was 68% and 73.33%. The “Population Normal (%)” value [2] was 100%, the “Population Pyknosed Nuclei (%)” value [2] was 12.95% and 6.76% and the “Population Tubulin-Different-Phenotype (%)” value [2] was 7.48% and 5.58%. The “Total Cell Count” value [2] was 193 and 222, the “Population Apoptotic (%)” value [3] was 40% and 44.44% and the “Population Fragmented Nuclei (%)” value [3] was 11.98% and 8.95%. For the same molecule, the “Population Healthy Nuclei (%)” value [3] was 80.21% and 86.32%, the “Population Hoechst High Intensity Objects (%)” value [3] was 0% and the “Population Membrane Permeable-Phenotype (%)” value [3] was 2.6% and 3.05%. For the same molecule, the “Population Mitochondria Different-Phenotype (%)” value [3] was 2.6% and 3.66%, the “Population Mitotic Cells (%)” value [3] was 60% and 55.56% and the “Population Normal (%)” value [3] was 100%. The “Population Pyknosed Nuclei (%)” value [3] was 7.81% and 4.74%, the “Population Tubulin-Different-Phenotype (%)” value [3] was 1.95% and 1.83% and the “Total Cell Count” value [3] was 192 and 190. For the same molecule, the “Population Apoptotic (%)” value [4] was 50% and 57.14%, the “Population Fragmented Nuclei (%)” value [4] was 11.56% and 10.3% and the “Population Healthy Nuclei (%)” value [4] was 79.19% and 83.69%. For the same molecule, the “Population Hoechst High Intensity Objects (%)” value [4] was 0%, the “Population Membrane Permeable-Phenotype (%)” value [4] was 3.65% and 0% and the “Population Mitochondria Different-Phenotype (%)” value [4] was 4.38% and 6.67%. The “Population Mitotic Cells (%)” value [4] was 50% and 42.86%, the “Population Normal (%)” value [4] was 100% and the “Population Pyknosed Nuclei (%)” value [4] was 9.25% and 6.01%. The “Population Tubulin-Different-Phenotype (%)” value [4] was 3.65% and 2.56%, the “Total Cell Count” value [4] was 173 and 233 and the “Population Apoptotic (%)” value [5] was 37.5% and 50%. For the same molecule, the “Population Fragmented Nuclei (%)” value [5] was 15.15% and 11.46%, the “Population Healthy Nuclei (%)” value [5] was 76.77% and 82.29% and the “Population Hoechst High Intensity Objects (%)” value [5] was 0%. For the same molecule, the “Population Membrane Permeable-Phenotype (%)” value [5] was 1.32% and 1.27%, the “Population Mitochondria Different-Phenotype (%)” value [5] was 19.74% and 7.59% and the “Population Mitotic Cells (%)” value [5] was 62.5% and 50%. The “Population Normal (%)” value [5] was 100%, the “Population Pyknosed Nuclei (%)” value [5] was 8.08% and 6.25% and the “Population Tubulin-Different-Phenotype (%)” value [5] was 2.63% and 3.8%. The “Total Cell Count” value [5] was 198 and 192, the “Population Apoptotic (%)” value [6] was 31.48% and 89.58% and the “Population Fragmented Nuclei (%)” value [6] was 17.84% and 9.95%. The “Population Healthy Nuclei (%)” value [6] was 52.97% and 64.92%, the “Population Hoechst High Intensity Objects (%)” value [6] was 0% and the “Population Membrane Permeable-Phenotype (%)” value [6] was 1.02% and 3.23%. The “Population Mitochondria Different-Phenotype (%)” value [6] was 21.43% and 8.06%, the “Population Normal (%)” value [6] was 100% and the “Population Pyknosed Nuclei (%)” value [6] was 29.19% and 25.13%. For the same molecule, the “Total Cell Count” value [6] was 185 and 191.
In the case of `CCOC(=O)c1c(/C(C#N)=C\N)c2ccc(Cl)c(Cl)c2n1C`, the “Population Fragmented Nuclei (%)” value [1] is reported as 11.86% and 4.52%, the “Population Healthy Nuclei (%)” value [1] is reported as 64.41% and 76.92% and the “Population Hoechst High Intensity Objects (%)” value [1] is reported as 0%. The “Population Membrane Permeable-Phenotype (%)” value [1] was 0% and 2.94%, the “Population Mitochondria Different-Phenotype (%)” value [1] was 11.84% and 14.71% and the “Population Mitotic Cells (%)” value [1] was 96.43% and 85.37%. For the same molecule, the “Population Normal (%)” value [1] was 100%, the “Population Pyknosed Nuclei (%)” value [1] was 23.73% and 18.55% and the “Population Tubulin-Different-Phenotype (%)” value [1] was 10.53% and 18.82%. The “Total Cell Count” value [1] was 118 and 221, the “Population Apoptotic (%)” value [2] was 24.32% and 12.77% and the “Population Fragmented Nuclei (%)” value [2] was 10.92% and 3.83%. The “Population Healthy Nuclei (%)” value [2] was 67.82% and 76.17%, the “Population Hoechst High Intensity Objects (%)” value [2] was 0% and the “Population Membrane Permeable-Phenotype (%)” value [2] was 4.24% and 1.12%. For the same molecule, the “Population Mitochondria Different-Phenotype (%)” value [2] was 3.39% and 7.82%, the “Population Mitotic Cells (%)” value [2] was 75.68% and 87.23% and the “Population Normal (%)” value [2] was 100%. The “Population Pyknosed Nuclei (%)” value [2] was 21.26% and 20%, the “Population Tubulin-Different-Phenotype (%)” value [2] was 15.25% and 16.2% and the “Total Cell Count” value [2] was 174 and 235. For the same molecule, the “Population Apoptotic (%)” value [3] was 0% and 20.83%, the “Population Fragmented Nuclei (%)” value [3] was 7.25% and 3.83% and the “Population Healthy Nuclei (%)” value [3] was 72.46% and 85.96%. For the same molecule, the “Population Hoechst High Intensity Objects (%)” value [3] was 0%, the “Population Membrane Permeable-Phenotype (%)” value [3] was 4% and 1.98% and the “Population Mitochondria Different-Phenotype (%)” value [3] was 3% and 6.93%. The “Population Mitotic Cells (%)” value [3] was 100% and 79.17%, the “Population Normal (%)” value [3] was 100% and the “Population Pyknosed Nuclei (%)” value [3] was 20.29% and 10.21%. For the same molecule, the “Population Tubulin-Different-Phenotype (%)” value [3] was 11% and 18.81%, the “Total Cell Count” value [3] was 138 and 235 and the “Population Apoptotic (%)” value [4] was 14.81% and 20.59%. For the same molecule, the “Population Fragmented Nuclei (%)” value [4] was 8.02% and 1.27%, the “Population Healthy Nuclei (%)” value [4] was 77.54% and 84.39% and the “Population Hoechst High Intensity Objects (%)” value [4] was 0%. For the same molecule, the “Population Membrane Permeable-Phenotype (%)” value [4] was 3.45% and 2.5%, the “Population Mitochondria Different-Phenotype (%)” value [4] was 4.14% and 7% and the “Population Mitotic Cells (%)” value [4] was 85.19% and 79.41%. The “Population Normal (%)” value [4] was 100%, the “Population Pyknosed Nuclei (%)” value [4] was 14.44% and 14.35% and the “Population Tubulin-Different-Phenotype (%)” value [4] was 11.03% and 18.5%. For the same molecule, the “Total Cell Count” value [4] was 187 and 237, the “Population Apoptotic (%)” value [5] was 40% and 25% and the “Population Fragmented Nuclei (%)” value [5] was 12.18% and 3.67%. The “Population Healthy Nuclei (%)” value [5] was 84.62% and 91.43%, the “Population Hoechst High Intensity Objects (%)” value [5] was 0% and the “Population Membrane Permeable-Phenotype (%)” value [5] was 0% and 2.68%. The “Population Mitotic Cells (%)” value [5] was 60% and 75%, the “Population Normal (%)” value [5] was 100% and the “Population Pyknosed Nuclei (%)” value [5] was 3.21% and 4.9%. For the same molecule, the “Population Tubulin-Different-Phenotype (%)” value [5] was 7.58% and 20.98%, the “Total Cell Count” value [5] was 156 and 245 and the “Population Apoptotic (%)” value [6] was 44.44% and 21.05%. The “Population Fragmented Nuclei (%)” value [6] was 8.78% and 2.61%, the “Population Healthy Nuclei (%)” value [6] was 86.83% and 89.13% and the “Population Hoechst High Intensity Objects (%)” value [6] was 0%. The “Population Membrane Permeable-Phenotype (%)” value [6] was 0.56% and 2.93%, the “Population Mitochondria Different-Phenotype (%)” value [6] was 11.24% and 1.95% and the “Population Mitotic Cells (%)” value [6] was 55.56% and 78.95%. The “Population Normal (%)” value [6] was 100%, the “Population Pyknosed Nuclei (%)” value [6] was 4.39% and 8.26% and the “Total Cell Count” value [6] was 205 and 230.

Reference: ChEMBL document CHEMBL5724801, “EUbOPEN Chemogenomics Library - Multiplex” (2024)
